Results published in publication PMC7541604 (Clinical cancer research : an official journal of the …, 2020).
“And” between values parts separate entries of the source, which are not always exact repeats. Equal entries are not always repeated.

How the values were obtained:
Assay type in all cases: in vivo, human
[1] = Plasma radioHPLC analysis of tracer metabolism; conditions: for Relative amount in plasma supernatant, GM: % of total activity of identified radioHPLC peaks
[2] = PET-derived urinary and biliary tracer excretion
How it was run: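 Serial PET, with bisacodyl 15 mg orally on three nights post-injection: at each time-point, 3D VOIs measured total activity in the urinary bladder and in the hepatobiliary tree plus bowel. Tracer lost by voiding or defecation was tracked from whole-FOV activity on decay-corrected serial scans, normalized to total activity on the initial scan immediately post-injection.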

[3] = Whole blood and plasma radioassay of tracer clearance
How it was run: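 Tracer was injected IV over 1-2 min and blood drawn through a separate peripheral line at 10, 20 and 30 min and 1-2 or 3-4 h, plus 20-24 h in a subset (n=7). Whole blood and/or plasma were radioassayed by well counter. α and β half-lives came from biexponential fits, summarized as geometric mean. Plasma exposure was expressed as %ID·g·h/mL from 10 min to 4 h.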

[4] = PET/CT tracer biodistribution in normal organs
How it was run: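 Patients received 201±12 MBq tracer IV, with SSKI taken ≥2 h before and daily for two weeks. PET-CT ran skull vertex to proximal thighs at 3-4 and 20-24 h post-injection, with CT for attenuation correction and anatomic localization. Mean SUV was measured in normal organs, including aortic blood pool, humerus, axial skeleton and brain, at 4 and 24 h (n=30).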

[5] = Clinical safety monitoring incl. serum TSH; conditions: microdose tracer 201±12 MBq, <25 μg IV, n=30 patients
How it was run: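 Microdose tracer was given IV after seven drops SSKI orally ≥2 h pre-injection, repeated daily for two weeks. Serum TSH was measured <1 week pre-injection as baseline and again 6-12 months post-injection. Toxicity signs and symptoms were checked at each imaging time-point, and patients reported adverse symptoms over the following 30 days.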

[6] = system: tumor epichaperome formations (epichaperome/HSP90); assay: 124I-PU-H71 PET/CT tumor imaging in cancer patients
How it was run: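 Adults with solid malignancy or lymphoma received 201±12 MBq tracer IV over 1-2 min, no contrast, with SSKI thyroid blockade. PET-CT was done at 3-4 and 20-24 h post-injection, with 45-60 min emission and OSEM reconstruction (decay, attenuation, scatter corrected). The highest-SUV tumor per patient gave SUVpeak (mean voxel SUV in the 1-cm3 sphere of highest uptake, mass-normalized). Tumor:bloodpool and tumor:muscle ratios were compared at 4 vs 24 h by Wilcoxon signed-rank.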

[7] = patients, IV bolus, geometric mean
[8] = 4 hours post-injection, across patient population
[9] = one table row per patient, PET 4 h post-injection
[10] = one table row per patient, PET 24 h post-injection

CC(C)NCCCn1c(Sc2cc3c(cc2I)OCO3)nc2c(N)ncnc21 [^124I-PU-H71]
Relative amount in plasma supernatant, GM ([1]; 10 min after tracer injection): 69.2% | Relative amount in plasma supernatant, GM ([1]; 20 min after tracer injection): 51.7% | Relative amount in plasma supernatant, GM ([1]; 30 min after tracer injection): 44.9% | Relative amount in plasma supernatant, GM ([1]; 1h after tracer injection): 32.3% | Relative amount in plasma supernatant, GM ([1]; 4h after tracer injection): 22.7% | Time by which radiotracer became predominantly radiometabolites ([1]; plasma, p.i.): ≤ 1 h | Urinary excretion of tracer [2]: 29.5 ±10.9 %ID | Hepatobiliary excretion of tracer ([2]; bisacodyl given): 45.4 ±15.8 %ID | Plasma AUC coefficient of variation ([3]; between patients): 36.6% | Plasma radiotracer exposure ([3]; from 10 minutes to 4 hours post-injection): 1.7±0.6 % ID•g•h/mL | Blood t1/2 α, GM [3, 7]: 7.9 min | Blood t1/2 β, GM [3, 7]: 6.103 h | Plasma t1/2 α, GM [3, 7]: 7.0 min | Plasma t1/2 β, GM [3, 7]: 4.402 h | Brain uptake ([4]; PET): scant | 24-hour bloodpool SUV ([4]; average/SD, 24 hours post-injection): 0.2 ±0.1 | Adverse effects [5]: no adverse effects | Adverse effects ([5]; listed as PUH71 tracer): No signs or symptoms of adverse effects | Tumor:bloodpool ratio of radiotracer concentrations, average/SD [6, 8]: 3.2± 3.0 | Tumor:bloodpool ratio of radiotracer concentrations, maximum [6, 8]: up to 14.4 | Tumor:bloodpool SUV ratio ([6]; 24 h, person, stage IV pancreatic cancer (Fig. 1)): 19.8 | Tumor:bloodpool ratio of radiotracer concentrations, average/SD ([6]; 24 hours post-injection, across patient population): 3.9 ± 4.4 | 24-hour tumor SUV average/SD ([6]; between patients): 0.9 ± 0.8 | 24-hour tumor SUV coefficient of variation ([6]; between patients): 88.9% | 24-hour tumor SUV range ([6]; between patients): 0.1-3.8 | Patients in whom PU-H71-avid tumors were detected ([6]; n=26 evaluable patients, PET at 24 h): 58% | T:B 4 h (tumor:blood pool SUVpeak ratio) [6, 9]: 1.8 and 3.1 and 14.4 and 6.1 and 1.5 and 1.2 and 2.2 and 2.7 and 0.9 and 5.0 and 2.5 and 4.2 and 1.6 and 1.3 and 2.9 and 2.1 and 9.6 and 1.7 and 3.6 | T:M 4 h (tumor:muscle SUV ratio) [6, 9]: 1.8 and 6.0 and 22.0 and 5.1 and 2.1 and 1.2 and 2.8 and 1.9 and 2.4 and 5.3 and 2.0 and 1.0 and 5.4 and 4.0 and 3.3 and 5.2 and 3.0 and 3.8 and 1.5 and 7.7 and 2.7 and 4.9 | Tumor SUV 4 h (SUVpeak) [6, 9]: 1.1 and 1.6 and 11.0 and 2.5 and 0.64 and 0.8 and 0.7 and 0.9 and 3.4 and 1.7 and 3.2 and 2.1 and 1.3 and 1.8 and 2.7 and 1.5 and 2.2 and 1.2 | T:B 24 h (tumor:blood pool SUVpeak ratio) [6, 10]: 1.0 and 5.6 and 13.1 and 1.7 and 4.0 and 0.6 and 3.0 and 1.2 and 3.2 and 0.9 and 5.1 and 2.4 and 19.8 and 0.7 and 1.8 and 1.3 and 3.6 and 5.9 and 2.3 and 7.8 and 4.8 | T:M 24 h (tumor:muscle SUV ratio) [6, 10]: 1.6 and 11.2 and 20.0 and 8.0 and 6.7 and 1.2 and 6.0 and 2.3 and 1.5 and 6.4 and 1.0 and 1.1 and 8.8 and 2.1 and 6.2 and 2.5 and 4.6 ^****** and 1.4 and 3.3 and 5.6 and 5.2 and 17.5 and 1.3 and 5.1 | Tumor SUV 24 h (SUVpeak) [6, 10]: 0.3 and 0.6 and 3.8 and 0.8 and 0.4 and 0.1 and 0.2 and 1.0 and 0.7 and 1.8 and 1.1 and 1.6 and 0.5 and 1.3 and 0.9 and 2.1 and 1.5 | Decrease of tumor SUV between 4 to 24 hours ([6]; overall): 1.0±1.4 SUV units | Decrease of tumor SUV between 4 to 24 hours, range ([6]; overall): −25.0 to +87.5% | Decrease of tumor SUV between 4 to 24 hours, mean ± SD ([6]; overall, p=0.00002): 50.7 ± 27.0% | Increase of tumor:bloodpool SUV ratio between 3 and 24 h ([6]; person, stage IV pancreatic cancer (Fig. 1)): 371% | Median increase in tumor:bloodpool SUV ratio from 4 to 24 hours ([6]; population): 4.8% | Median increase in tumor:muscle SUV ratio from 4 to 24 hours ([6]; population): 20.9% | Range of change in tumor:bloodpool SUV ratio from 4 to 24 hours ([6]; population): −72.1 to +371.4% | Range of change in tumor:muscle SUV ratio from 4 to 24 hours ([6]; population): −63.2 to +257.1% | Average increase in tumor:muscle SUV ratio from 4 to 24 hours ([6]; population, p=0.02): 52.0 ± 87.3% | Average increase in tumor:bloodpool SUV ratio from 4 to 24 hours ([6]; population, p=0.9): 25.7 ± 99.9%
